Consider 13 molecules from ChEMBL document CHEMBL1938355, “Antimycobacterial activities of 5-alkyl (or halo)-3'-substituted pyrimidine nucleoside analogs” (Bioorg Med Chem Lett, 2012).

Data set [1] deals with Huh-7. As to the kind of experiment: Cytotoxicity against human HuH7 cells up to 100 ug/ml by XTT assay. The class given is cell-based. (Tetrazolium assays rely on reduction of a dye to a coloured formazan, in cell work by metabolically active cells.)
Data set [2] concerns Mycobacterium tuberculosis. The experiment in a line: Antimycobacterial activity against Mycobacterium tuberculosis H37Ra assessed as growth inhibition at 0.5 to 100 ug/ml by microplate alamar blue assay. The data set is classed as functional, organism-based. In outline:
(§1)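 Strains obtained from ATCC. Tested by microplate alamar blue assay. Compounds made up as 10 mg/mL DMSO stocks, then serially diluted in 7H9GC medium. Final test concentrations were 100, 50, 25, 10, 5, 1 and 0.5, each in triplicate. Experiments were run twice, and mean percent growth inhibition is reported.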
(In general: The colour change of resazurin is a common sign of viable cells or microbes.)

Data set [3] can be described thus: Cytotoxicity against human HuH7 cells by XTT assay. The class given is cell-based, Huh-7.
The test system of data set [4] is Huh-7. As to the kind of experiment: Cytotoxicity against human HuH7 cells up to 100 ug/ml by [3H]thymidine incorporation assay. The data set is classed as cell-based. For orientation: Incorporation of labelled thymidine or its analogues reports DNA synthesis.
The nature of data set [5]: Cytotoxicity against human HuH7 cells by [3H]thymidine incorporation assay. The class given is cell-based, Huh-7.
Data set [6] has as its system Mycobacterium avium. As to the kind of experiment: Antimycobacterial activity against Mycobacterium avium ATCC 25291 assessed as growth inhibition at 0.5 to 100 ug/ml by microplate alamar blue assay. The data set is classed as functional. The following applies: Mycobacterium avium subsp. avium ATCC 25291. In outline:
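M. avium ATCC 25291 (ATCC stock) in 7H9GC medium, microplate alamar blue read-out. Compounds dissolved in DMSO at 10 mg/mL (stock), diluted in medium to final 100, 50, 25, 10, 5, 1 and 0.5 µg/mL, each in triplicate. Two independent experiments; mean percent growth inhibition reported, SD within 10% of mean.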

For data set [7], the system named is Mycobacterium tuberculosis. The experiment in a line: Antimycobacterial activity against Mycobacterium tuberculosis H37Ra assessed as growth inhibition at 100 ug/ml by microplate alamar blue assay. The data set is classed as functional. The note with it: read-out: GI. The method in brief:
as §1

In data set [8] the test system is Mycobacterium tuberculosis. The experiment in a line: Antimycobacterial activity against Mycobacterium tuberculosis H37Ra assessed as growth inhibition at 0.5 to 1 ug/ml by microplate alamar blue assay. The data set is classed as functional. The method in brief:
as §1

Data set [9] concerns Mycobacterium avium. As to the kind of experiment: Antimycobacterial activity against Mycobacterium avium ATCC 25291 assessed as growth inhibition at 2 ug/ml by microplate alamar blue assay. The class given is functional, Mycobacterium avium subsp. avium ATCC 25291. The following applies: read-out: GI.
In data set [10] the test system is Mycobacterium avium. As to the kind of experiment: Antimycobacterial activity against Mycobacterium avium ATCC 25291 assessed as growth inhibition at 50 ug/ml by microplate alamar blue assay. The data set is classed as functional, Mycobacterium avium subsp. avium ATCC 25291. The following applies: read-out: GI. In outline: as §1
Data set [11] concerns Mycobacterium avium. The experiment in a line: Antimycobacterial activity against Mycobacterium avium ATCC 25291 assessed as growth inhibition at 100 ug/ml by microplate alamar blue assay. The data set is classed as functional, Mycobacterium avium subsp. avium ATCC 25291. The following applies: read-out: GI. In outline:
as §1

For data set [12], the system named is Mycobacterium tuberculosis. As to the kind of experiment: Antimycobacterial activity against Mycobacterium tuberculosis H37Ra assessed as growth inhibition at 15 to 20 ug/ml by microplate alamar blue assay. The data set is classed as functional.
Data set [13] concerns Mycobacterium tuberculosis. As to the kind of experiment: Antimycobacterial activity against Mycobacterium tuberculosis H37Ra by microplate alamar blue assay. The class given is functional.
The test system of data set [14] is Mycobacterium tuberculosis. As to the kind of experiment: Antimycobacterial activity against Mycobacterium tuberculosis H37Ra assessed as growth inhibition at 10 ug/ml by microplate alamar blue assay. The data set is classed as functional. The note with it: read-out: GI. The method in brief:
as §1

Data set [15] deals with Mycobacterium avium. As to the kind of experiment: Antimycobacterial activity against Mycobacterium avium ATCC 25291 assessed as growth inhibition at 10 ug/ml by microplate alamar blue assay. The following applies: read-out: GI. The class given is functional, Mycobacterium avium subsp. avium ATCC 25291. In outline:
as §1

The test system of data set [16] is Mycobacterium tuberculosis. The experiment in a line: Antimycobacterial activity against Mycobacterium tuberculosis H37Ra assessed as growth inhibition at 50 ug/ml by microplate alamar blue assay. The class given is functional. The following applies: read-out: GI. The method in brief:
as §1

Data set [17] relates to Mycobacterium tuberculosis. The experiment in a line: Antimycobacterial activity against Mycobacterium tuberculosis H37Ra assessed as growth inhibition at 5 ug/ml by microplate alamar blue assay. The data set is classed as functional. The note with it: read-out: GI. In outline:
as §1

The subject of data set [18] is Mycobacterium avium. The experiment in a line: Antimycobacterial activity against Mycobacterium avium ATCC 25291 by microplate alamar blue assay. The data set is classed as functional, Mycobacterium avium subsp. avium ATCC 25291.

Values after ≈ are worked out from the molar mass of the structure shown. Active and inactive are the calls of the source. The rule behind the calls is not given here.

As to `CCc1cn([C@H]2C[C@H](F)[C@@H](CO)O2)c(=O)[nH]c1=O`, the Activity entry with Huh-7 [1] and in the data set with Huh-7 [4] was “Non-toxic” throughout. Besides, the “growth inhibition (GI)” value (in [2]; in the data set on Mycobacterium avium [6]) was “inactive” in each case. For the same molecule, the CC50 in data set [3] and in data set [5] was above 100 µg/mL each time.

For `[N-]=[N+]=N[C@H]1C[C@H](n2cc(Br)c(=O)[nH]c2=O)O[C@@H]1CO`, the Activity result in the data set on Huh-7 [1] and in the data set on Huh-7 [4] was “Non-toxic” in each case. The CC50 in [3] and in data set [5] was above 100 µg/mL each time. Moreover, the inhibition of growth at 100 µg/mL in [7] was found to be 30%. For the same molecule, the “growth inhibition (GI)” value with Mycobacterium avium [6] was “inactive”.

Consider `CO[C@H]1/C=C/O[C@@]2(C)Oc3c(C)c(O)c4c(O)c(c(/C=N/N5CCN(C)CC5)c(O)c4c3C2=O)NC(=O)/C(C)=C\C=C\[C@H](C)[C@H](O)[C@@H](C)[C@@H](O)[C@@H](C)[C@H](OC(C)=O)[C@@H]1C` [RIFAMPIN], for which, in [8], the “growth inhibition (GI)” value is recorded as 100%. In the data set on Mycobacterium avium [9], the inhibition of growth at 2 µg/mL turned out to be 90%.

In the case of `CCc1cn([C@H]2CC[C@@H](CO)O2)c(=O)[nH]c1=O`, the Activity entry in the data set on Huh-7 [1] and in the data set with Huh-7 [4] was “Non-toxic” throughout. Further, the “growth inhibition (GI)” value (in data set [2]; in the data set on Mycobacterium avium [6]) was “inactive” each time. For the same molecule, the CC50 in [3] and in [5] was above 100 µg/mL in each case.

For the molecule `[N-]=[N+]=N[C@H]1C[C@H](n2cc(Cl)c(=O)[nH]c2=O)O[C@@H]1CO`, the Activity result in the data set with Huh-7 [1] and with Huh-7 [4] was “Non-toxic” in each case. In addition, the half-maximal cytotoxic concentration (CC50) in [3] and in [5] was above 100 µg/mL throughout. For the same molecule, the inhibition of growth at 100 µg/mL in data set [7] turned out to be 50%. Also, in the data set with Mycobacterium avium [6], the “growth inhibition (GI)” value is “inactive”.

Take `N[C@@H]1CONC1=O` [CYCLOSERINE]: the inhibition of growth at 50 µg/mL (with Mycobacterium avium [10]; in [16]) was 100% each time. The inhibition of growth at 100 µg/mL in the data set on Mycobacterium avium [11] is 100%. Moreover, in [12], the “growth inhibition (GI)” value is listed as 80%. Moreover, the MIC50 in data set [13] amounted to 5 µg/mL (≈ 49 µM). Further, the figures for the inhibition of growth at 10 µg/mL (in data set [14]; with Mycobacterium avium [15]) were 60% and 15%, respectively. Besides, in data set [17], the inhibition of growth at 5 µg/mL was determined as 50%.

Turning to `CC[C@H]1OC(=O)[C@H](C)[C@@H](O[C@H]2C[C@@](C)(OC)[C@@H](O)[C@H](C)O2)[C@H](C)[C@@H](O[C@@H]2O[C@H](C)C[C@H](N(C)C)[C@H]2O)[C@](C)(OC)C[C@@H](C)C(=O)[C@H](C)[C@@H](O)[C@]1(C)O` [CLARITHROMYCIN], the inhibition of growth at 2 µg/mL in the data set with Mycobacterium avium [9] came out at 100%.

Regarding `CCc1cn([C@H]2C[C@@H](O)[C@@H](CO)O2)c(=O)[nH]c1=O`, the Activity result with Huh-7 [1] and in the data set with Huh-7 [4] was “Non-toxic” throughout. In addition, the “growth inhibition (GI)” value (in data set [2]; with Mycobacterium avium [6]) was “inactive” throughout. The CC50 in data set [3] and in [5] was above 100 µg/mL throughout.

`CCc1cn([C@H]2C[C@H](N=[N+]=[N-])[C@@H](CO)O2)c(=O)[nH]c1=O`: the inhibition of growth at 50 µg/mL (with Mycobacterium avium [10]; in [16]) was 60% each time. Also, the inhibition of growth at 100 µg/mL worked out at 100% in the data set on Mycobacterium avium [11] and 60% in [7]. The Activity entry with Huh-7 [1] and in the data set with Huh-7 [4] was “Non-toxic” in each case. Moreover, the MIC50 (in data set [13]; in the data set on Mycobacterium avium [18]) was 10 µg/mL (≈ 35.6 µM) throughout. Moreover, the 50% cytotoxic concentration (CC50) in data set [3] and in data set [5] was above 100 µg/mL throughout. Further, the inhibition of growth at 10 µg/mL (in data set [14]; with Mycobacterium avium [15]) was 50% in each case.

On to `CCc1cn([C@H]2C[C@H](I)[C@@H](CO)O2)c(=O)[nH]c1=O`, for which the Activity result in the data set on Huh-7 [1] and with Huh-7 [4] was “Non-toxic” throughout. In addition, the “growth inhibition (GI)” value (in [2]; in the data set with Mycobacterium avium [6]) was “inactive” each time. The CC50 in data set [3] and in [5] was above 100 µg/mL each time.

With `O=c1[nH]c(=O)n([C@H]2C[C@H](F)[C@@H](CO)O2)cc1C(F)(F)F`, the inhibition of growth at 100 µg/mL in the data set on Mycobacterium avium [11] turned out to be 25%. Besides, the Activity entry in the data set with Huh-7 [1] and in the data set on Huh-7 [4] was “Non-toxic” throughout. Further, the “growth inhibition (GI)” value in [2] is “inactive”. Also, the CC50 in [3] and in data set [5] was above 100 µg/mL each time.

`[N-]=[N+]=N[C@H]1C[C@H](n2cc(F)c(=O)[nH]c2=O)O[C@@H]1CO`: the Activity result in the data set with Huh-7 [1] and in the data set with Huh-7 [4] was “Non-toxic” throughout. In addition, the “growth inhibition (GI)” value (in data set [2]; in the data set with Mycobacterium avium [6]) was “inactive” each time. For the same molecule, the CC50 in data set [3] and in [5] was above 100 µg/mL each time.

`Cc1cn([C@H]2C[C@H](N)[C@@H](CO)O2)c(=O)[nH]c1=O` [3-AMINO- 3-DEOXYTHYMIDINE]: the Activity entry in the data set with Huh-7 [1] and in the data set with Huh-7 [4] was “Non-toxic” in each case. Further, the “growth inhibition (GI)” value (in [2]; in the data set on Mycobacterium avium [6]) was “inactive” each time. The CC50 in [3] and in [5] was above 100 µg/mL each time.

The term CC50 denotes the concentration that lowers cell viability or growth by half. A low value points to harm at low concentration. The MIC50 is the lowest concentration that inhibits either 50% of growth or 50% of the strains tested, depending on the study.
